Source: PubChem BioAssay (several laboratories)
M1 ag = agonists of M1 muscarinic receptor; CHO-M1 cells, Fluo-4 calcium fluorescence, agonist mode; stronger effect = higher value; actives 3% (n = 64,000); B-score at 10 µM;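 active = fluorescence rise, raw or as B-score row- and column-corrected plate score, outside the 99.7% band of its plate's samples, either direction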
DUSP1 inh = inhibitors of human MKP-1 phosphatase; P28562; inhibition, %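 (compounds tested at a single concentration somewhere between 10 and 100 µM)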; recombinant MKP-1, OMFP hydrolysis fluorescence; AID 374; actives 0.15% (n = 65,000);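 active = inhibition above about 50%, limit read from the data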;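 also: 0% = DMSO max control wells and 100% = wells with enzyme stopped by NaOH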
Target sequence (P28562 whole entry, looked up): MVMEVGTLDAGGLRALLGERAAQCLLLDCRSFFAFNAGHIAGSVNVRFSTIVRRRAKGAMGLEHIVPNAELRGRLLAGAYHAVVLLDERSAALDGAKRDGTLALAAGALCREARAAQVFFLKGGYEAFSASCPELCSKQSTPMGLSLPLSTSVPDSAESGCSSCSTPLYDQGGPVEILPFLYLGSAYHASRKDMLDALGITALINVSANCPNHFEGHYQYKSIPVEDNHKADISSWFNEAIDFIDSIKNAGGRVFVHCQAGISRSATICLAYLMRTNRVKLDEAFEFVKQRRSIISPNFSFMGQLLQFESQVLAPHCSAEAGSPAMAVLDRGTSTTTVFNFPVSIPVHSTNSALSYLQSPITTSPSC
Her2 expr inh = Her2 kinase expression inhibition; P04626; SKBR-3 HER2 protein level, AlphaScreen, 18-24 h; stronger effect = lower value; HER2 level % of control, % at 10 µM; actives 0.69% (n = 65,000); AID 645;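 active = HER2 level under 5% of the carrier-only control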;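 also: 100% = DMSO carrier and 0% = 500 nM PU-H71 HSP90 inhibitor; lower value means stronger loss of Her2 protein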
Cdc25B inh = inhibitors of human Cdc25B phosphatase | P30305 | recombinant Cdc25B, OMFP fluorescence Ex485/Em525 | inhibition, %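 (compounds tested at 10 µM final in the well)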 | actives 0.1% (n = 65,000); in the data active = inhibition above about 50%
HEK293 NFkB inh = lowers PMA/ionomycin-induced NF-kB signal in HEK293 cells; HEK-293 NF-kB luciferase reporter, luminescence; inhibition, % at 3 µM; actives 0.21% (n = 62,000);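 active = inhibition above the mean of all tested compounds plus 3 SD, cut at about 40% in these data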;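 also: 0% = stimulated DMSO wells and 100% = 10 µM reference inhibitor 5653914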
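Timing: 1 h pretreatment, 16 h stimulation, 37 °C; system: HEK-293 cells with stable firefly luciferase reporter driven by four HIV NF-kB elements; doses: 3 µM once, 0.30% DMSO; measured by: luciferase luminescence; control set: DMSO and 10 µM reference inhibitor; repeats: single test; reagent: PMA plus ionomycin mix as NF-kB-activating stimulus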
M1 antag = M1 muscarinic receptor (rat) antagonism; P08482; CHO-M1 cells, Fluo-4 calcium, ACh EC80 antagonist mode; stronger effect = lower value; B-score at 10 µM; actives 3.4% (n = 64,000); AID 628;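 active = calcium fluorescence response, raw or row-and-column corrected B-score, differing from the plate sample mean either way at a set confidence level, mostly lower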
M1 antag confirm = confirmation of rat M1 muscarinic receptor antagonists; shares compounds with M1 antag; CHO-M1 cells, Fluo-4 calcium, ACh EC80 antagonism; stronger effect = lower value; calcium response (max-min fluorescence) at 10 µM; actives 43% (n = 1,700); AID 677;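 active = calcium response below the same-plate mean of wells given acetylcholine alone at its 80%-effect dose, minus 3 SD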;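 also: raw fluorescence intensity difference in arbitrary instrument units and not normalized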
mGluR4 antag = mGluR4 (human) activity, M1 antagonist secondary assay | shares compounds with M1 antag | CHO-mGluR4 calcium flux, Fluo-4 fluorescence, glutamate EC80; stronger effect = lower value | fluorescence response (max-min) at 10 µM | actives 0.9% (n = 1,700);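 active = fluorescence response below the plate's average for near-maximal glutamate wells, less 3 SD of those wells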;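 also: raw unnormalized fluorescence span taken in the window right after glutamate addition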
* hit, by the source's call; · = not tested or not shown. Only some compounds are listed: those with a hit (about 6.8% of all), similar ones and a draw of the others.

SMILES	M1 ag	DUSP1 inh	Her2 expr inh	Cdc25B inh	HEK293 NFkB inh	M1 antag	M1 antag confirm	mGluR4 antag
CCCCOc1ccccc1NC(=O)CC1SC(=NCC)N(CC)C1=O (configuration not stated)	1.5	0.9	101.8	-20.3	4.5	-2.83*	575	232
Cc1nc(-c2c(-c3ccc(O)cc3O)noc2C(F)(F)F)cs1	-0.189	-18.4	55.3	-15.6	·	-0.178	·	·
O=C(Cc1c[nH]c2ccccc12)NCc1ccc2c(c1)OCO2	0.233	-15.5	73.0	-1.8	17.2	1.12	·	·
CCOC(=O)Nc1ccc2c(c1)N(C(=O)CN1CCN(C)CC1)c1ccccc1S2	-0.699	-16.4	127.4	2.6	5.6	-13.1*	46.3*	226
CCN1CCN(C(c2cccs2)C(C)NC(=O)c2cccnc2)CC1 (configuration not stated)	-0.0855	6.7	101.4	-5.6	7.1	-1.36*	578*	239
Cc1cc(C(=O)Nc2c(C)nn(Cc3c(Cl)cccc3Cl)c2C)no1	0.0183	9.0	90.5	-5.9	-22.1	0.405	·	·
O=C(CCn1c(=O)oc2ccccc21)NCc1cccs1	-0.22	3.6	87.5	3.5	4.6	-0.333	·	·
CCCn1cnc2cc(NCc3cccc(OC)c3)ccc21	-0.169	-7.1	123.9	-2.0	9.3	-2.39*	397*	189
CCCCn1c(C(C)NC(=O)CCC)nc2ccccc21 (configuration not stated)	0.631	0.7	104.8	-4.0	6.5	-4.06*	555	228
COc1ccc(NC(=O)CSc2nnc(Cc3cccn3C)n2CCc2ccccc2)cc1OC	0.816	27.8	69.0	-19.6	20.3	0.544	·	·
CC(C)NC(=O)CSc1nnc(-c2ccc(S(=O)(=O)N3CCCC3)cc2)n1CC1CCCO1 (configuration not stated)	0.194	2.0	97.4	-11.7	18.8	-0.721	·	·
CCC(C)N(C(=O)COC(=O)Cc1n[nH]c(=O)c2ccccc12)C1CCS(=O)(=O)C1 (configuration not stated)	0.987	-2.0	67.1	-6.5	23.0	-3.57*	641	242
COC(=O)c1cc2c(=O)n3ccccc3nc2n(C)c1=N	-0.682	-4.8	89.1	-18.7	24.0	-0.547	·	·
COc1cccc(C(=O)N(Cc2cc3cc(C)ccc3[nH]c2=O)CC2CCCO2)c1 (configuration not stated)	·	-10.9	63.8	3.0	0.1	·	·	·
CCCCOc1ccc(NC2=NC3(CCCCC3)N=C(N)N2)cc1	-0.829	-3.3	59.5	-3.2	6.2	-2.31*	458	182
COc1ccc(Nc2nc(N3CCCC3)nc3ccccc23)c(OC)c1	-0.691	-8.2	13.3	-0.4	16.0	-8.08*	342*	188
Cc1c(C(=O)NC(C)C)oc2c1-c1[nH]ncc1CC2	0.468	10.2	75.9	2.0	3.8	-0.764	·	·
Cc1cc(-c2nnc(SCc3ccccn3)o2)no1	-0.917	-7.5	149.0	-5.3	1.5	-1.77*	602	241
COc1ccc(NC(=O)c2ccco2)cc1NC(=O)c1cccnc1	0.847	13.4	82.4	-11.1	6.9	-0.853	·	·
CC(=O)Nc1cccc(NC(=O)CSc2nnc(Cc3cccn3C)n2CCc2ccccc2)c1	0.0997	24.0	59.0	-7.0	11.0	-1.86*	641	228
NS(=O)(=O)c1cc2c(cc1C(F)(F)F)NC(Cc1ccccc1)NS2(=O)=O (configuration not stated)	-0.7	13.3	98.5	4.5	·	-0.159	·	·
CCOc1ccc(C2C=C(c3ccc(C)cc3)Nc3nnnn32)cc1 (configuration not stated)	1.47	-10.8	84.7	0.1	4.7	0.138	·	·
O=C(CCn1nc(-c2ccccc2)c2ccccc2c1=O)NCC1CCCO1 (configuration not stated)	0.671	-3.8	129.6	2.1	4.6	0.331	·	·
CSc1nc2ccc(S(=O)(=O)N3CCOCC3)cc2s1	-0.482	-5.6	110.6	-3.9	13.2	-4.66*	298*	167
C1CCN=C(Nc2nc3c(s2)CCCC3)CC1	0.859	1.1	79.9	-7.7	-10.7	-6.44*	468*	207
SMILES	M1 ag	DUSP1 inh	Her2 expr inh	Cdc25B inh	HEK293 NFkB inh	M1 antag	M1 antag confirm	mGluR4 antag
O=C1CC(SCCO)C(=O)N1c1ccc(Oc2ccccc2)cc1 (configuration not stated)	0.0204	-3.0	99.7	-5.0	10.2	-2.75*	597	252
C#CC1CN(Cc2ccccc2)CC(C#C)N1C (configuration not stated)	0.0754	-35.8	151.4	-30.9	·	0.308	·	·
CCN(CC)Cc1cc(C(C)=O)ccc1OCC(C)C	-0.379	-10.3	96.5	12.7	·	-0.322	·	·
C=CCNc1nc2c(c(=O)n(C)c(=O)n2C)n1CC(=C)C	-2.06	-7.7	95.9	-5.7	15.5	0.0783	·	·
COc1ccc(C2C3C(=O)N(Cc4ccccc4)C(=O)C3ON2c2ccccc2)c(OC)c1OC (configuration not stated)	0.256	-4.3	78.6	-1.1	1.5	-2.93*	654	188
CCOC(=O)C1CCN(CC(O)COc2ccc(C(C)(C)CC)cc2)CC1 (configuration not stated)	-0.424	5.3	96.9	-24.4	5.9	-4.72*	399	205
COc1ccc(NC(=O)CSc2nc3c(c(=O)[nH]2)CCC3)cc1OC	-0.0399	4.3	103.6	0.5	15.5	-0.0125	·	·
O=C(OC(C(=O)NCc1cccs1)c1ccccc1Cl)c1ccco1 (configuration not stated)	0.898	-4.4	104.4	2.2	14.9	-0.318	·	·
CCOc1ccc(C2=Nn3c(nnc3-c3ccccn3)SC2)cc1	1.36	-20.1	69.1	-3.5	·	-3.15*	653	234
COC(=O)C(C)Oc1ccc(=O)[nH]n1 (configuration not stated)	-0.141	-3.8	95.8	-7.4	19.8	-0.0383	·	·
Cn1c(=O)c2sccc2n2c(CCCC(=O)NCc3ccc4c(c3)OCO4)nnc12	0.802	6.6	93.6	2.2	13.9	-0.0338	·	·
CCn1nnc(NC(=O)c2ccc(C(C)(C)C)cc2)n1	-0.547	6.8	136.1	-17.5	-26.6	0.0824	·	·
CCCCn1c(=O)n(CC(O)c2ccccc2)c(=O)c2c1ncn2C1CCCC1 (configuration not stated)	-0.17	25.5	96.3	-3.1	15.0	-3.83*	450	199
CCn1c2ccccc2c2nc3cc(OC)c(OC)cc3nc21	1.47	38.1	44.2	-10.0	25.2	-5.67*	462	154*
